# Assay results as given in ChEMBL document CHEMBL1255364, “Delayed development of linezolid resistance in Staphylococcus aureus following exposure to low levels of antimicrobial agents” (2008).
# Activity calls are given as the source filed them. No cut-off for these calls is given here.
# How the values were obtained:
# [1] = system: Staphylococcus aureus; assay: Suppression of drug resistance development in Staphylococcus aureus RN4220 assessed as assessed as prolonged length of subculture to develop Linezolid resistance at 0.25 times IC50
# [2] = system: Staphylococcus aureus; assay: Antibacterial activity against Staphylococcus aureus KM50 after 18 to 24 hrs by broth microdilution method selected after 16 ug/ml drug exposure for 6 hrs by culture absorbance method; type: functional
# Method in brief: (§1)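 Broth microdilution in Mueller-Hinton broth per BSAC guidelines. MIC read as the lowest concentration completely inhibiting visible growth after 18 to 24 h at 37°C. Strains were linezolid-selected derivatives recovered from repeated 6-h linezolid exposure cycles.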
# [3] = system: Staphylococcus aureus; assay: Antibacterial activity against Staphylococcus aureus KM53 after 18 to 24 hrs by broth microdilution method selected after 16 ug/ml drug exposure for 6 hrs by culture absorbance method; type: functional
# Method in brief: as §1
# [4] = system: Staphylococcus aureus; assay: Suppression of drug resistance development in recA-deficient Staphylococcus aureus KB103 assessed as prolonged length of subculture to develop Linezolid resistance at 4 times MIC and 0.25 times IC50 after 20 days; type: functional, organism-based
# Method in brief: (§2)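 Stationary-phase MHB cultures were exposed for 6 h to linezolid at 4× MIC, with secondary agent(s) at 0.25× IC50. IC50 was the concentration halving growth rate by culture absorbance. A 5 μl aliquot was transferred to fresh drug-free medium and the cycle repeated. […] Four runs were done, with days to resistance averaged to the nearest day.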
# [5] = system: Staphylococcus aureus; assay: Antibacterial activity against Staphylococcus aureus KM52 after 18 to 24 hrs by broth microdilution method selected after 16 ug/ml drug exposure for 6 hrs by culture absorbance method; type: functional
# Method in brief: as §1
# [6] = system: Staphylococcus aureus; assay: Antibacterial activity against Staphylococcus aureus KM183 after 18 to 24 hrs by broth microdilution method selected after 16 ug/ml drug exposure for 6 hrs by culture absorbance method; type: functional
# Method in brief: as §1
# [7] = system: Staphylococcus aureus; assay: Antibacterial activity against Staphylococcus aureus KM51 after 18 to 24 hrs by broth microdilution method selected after 16 ug/ml drug exposure for 6 hrs by culture absorbance method; type: functional
# Method in brief: as §1
# [8] = system: Staphylococcus aureus; assay: Suppression of drug resistance development in LZD intermediate-resistant Staphylococcus aureus KM183 assessed as prolonged length of subculture to develop Linezolid resistance at 4 times MIC and 0.25 times IC50 after 8 days; type: functional, organism-based
# Method in brief: as §2
# [9] = system: Staphylococcus aureus; assay: Antibacterial activity against Staphylococcus aureus KM187 after 18 to 24 hrs by broth microdilution method selected after 16 ug/ml drug exposure for 6 hrs by culture absorbance method; type: functional
# Method in brief: as §1
# [10] = system: Staphylococcus aureus; assay: Suppression of resistance related recombination in Staphylococcus aureus RN4220 at 0.25 times IC50 at 42 degC
# [11] = system: Staphylococcus aureus; assay: Suppression of drug resistance development in Staphylococcus aureus RN4220 assessed as prolonged length of subculture to develop Linezolid resistance at 4 times MIC and 0.25 times IC50 after 25 days; type: functional, organism-based
# Method in brief: as §2
# [12] = system: Staphylococcus aureus; assay: Suppression of drug resistance development in Staphylococcus aureus isolate EMRAS-15 assessed as prolonged length of subculture to develop Linezolid resistance at 4 times MIC and 0.25 times IC50 after 25 days; type: functional, organism-based
# Method in brief: as §2
# [13] = system: Staphylococcus aureus; assay: Suppression of drug resistance development in Staphylococcus aureus RN4220 assessed as assessed as prolonged length of subculture to develop Linezolid resistance at 0.25 times MIC; type: functional
compound,measurement,setting,value
O=C(O)c1cn(C2CC2)c2cc(N3CCNCC3)c(F)cc2c1=O [CIPROFLOXACIN],Time,[1],14 days
CC(=O)NC[C@H]1CN(c2ccc(N3CCOCC3)c(F)c2)C(=O)O1 [LINEZOLID],MIC,[2],32 µg/mL
same,MIC,[3],32 µg/mL
same,Activity,[4],Active
same,MIC,[5],32 µg/mL
same,MIC,[6],16 µg/mL
same,MIC,[7],32 µg/mL
same,Activity,[8],Active
same,MIC,[9],32 µg/mL
CO[C@@H]1[C@@H](OC(N)=O)[C@@H](O)[C@H](Oc2ccc3c(O)c(NC(=O)c4ccc(O)c(CC=C(C)C)c4)c(=O)oc3c2C)OC1(C)C [NOVOBIOCIN],Time,[1],14 days
CO[C@H]1/C=C/O[C@@]2(C)Oc3c(C)c(O)c4c(O)c(c(/C=N/N5CCN(C)CC5)c(O)c4c3C2=O)NC(=O)/C(C)=C\C=C\[C@H](C)[C@H](O)[C@@H](C)[C@@H](O)[C@@H](C)[C@H](OC(C)=O)[C@@H]1C,Activity,[4],Active
same,inhibition,[10],Active
same,Activity,[11],Active
CC(=O)O[C@H]1C[C@@]2(C)[C@@H](C[C@@H](O)[C@H]3[C@@]4(C)CC[C@@H](O)[C@@H](C)[C@@H]4CC[C@@]32C)/C1=C(\CCC=C(C)C)C(=O)O,Activity,[4],Active
same,inhibition,[10],Active
same,Activity,[12],Active
same,Activity,[11],Active
CN(C)[C@@H]1C(O)=C(C(N)=O)C(=O)[C@@]2(O)C(O)=C3C(=O)c4c(O)cccc4[C@@](C)(O)[C@H]3C[C@@H]12 [TETRACYCLINE],Time,[1],14 days
GENTAMICIN,TIME,[13],336 h
